Data taken from ChEMBL document CHEMBL5058577, “EUbOPEN Chemogenomics Library 2 (Multiplex)” (2022).
Non-standard residues stand in square brackets, D forms with d. Residues, ends and D or L forms follow the SMILES beside them.

Test system: U2OS
Assay: Multiplex assay against U2OS
Type: toxicity, cell-based
Settings: human
Procedure, shortened: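 At seeding, live cells were stained with Hoechst33342, BioTracker Green Microtubule Cytoskeleton Dye, MitoTracker Red and Annexin V Alexa Fluor 680. After compound addition they were imaged on a CQ1 microscope at 37°C and 5% CO2, and CellPathfinder machine-learning gating sorted them into Hoechst high-intensity objects or normal cells, with normal cells further split into healthy, pyknosed or fragmented nuclei and pyknosed cells into mitotic or apoptotic. Tubulin, mitochondrial-mass and membrane-permeability phenotypes are given as per cents of cells with healthy nuclei.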

[1] = 12 h, 1 µM, compound concentration 1 uM, replicate 1
[2] = 12 h, 1 µM, compound concentration 1 uM, replicate 2
[3] = 12 h, 10 µM, compound concentration 10 uM, replicate 1
[4] = 12 h, 10 µM, compound concentration 10 uM, replicate 2
[5] = 24 h, 1 µM, compound concentration 1 uM, replicate 1
[6] = 24 h, 1 µM, compound concentration 1 uM, replicate 2
[7] = 24 h, 10 µM, compound concentration 10 uM, replicate 1
[8] = 24 h, 10 µM, compound concentration 10 uM, replicate 2
[9] = 48 h, 1 µM, compound concentration 1 uM, replicate 1
[10] = 48 h, 1 µM, compound concentration 1 uM, replicate 2
[11] = 48 h, 10 µM, compound concentration 10 uM, replicate 1
[12] = 48 h, 10 µM, compound concentration 10 uM, replicate 2

## CCC(=O)OCC(=O)[C@@]1(OC(=O)CC)[C@@H](C)C[C@H]2[C@@H]3CCC4=CC(=O)C=C[C@]4(C)[C@@]3(Cl)[C@@H](O)C[C@@]21C [BECLOMETHASONE DIPROPIONATE]
[1]
  Population Apoptotic (%): 84%
  Population Fragmented Nuclei (%): 23%
  Population Healthy Nuclei (%): 64%
  Population Hoechst High Intensity Objects (%): 1%
  Population Membrane Permeable-Phenotype (%): 11%
  Population Mitochondria Different-Phenotype (%): 4%
  Population Mitotic Cells (%): 15%
  Population Normal (%): 98%
  Population Pyknosed Nuclei (%): 12%
  Population Tubulin-Different-Phenotype (%): 6%
  Total Cell Count: 160
[2]
  Population Apoptotic (%): 71%
  Population Fragmented Nuclei (%): 18%
  Population Healthy Nuclei (%): 75%
  Population Hoechst High Intensity Objects (%): 0%
  Population Membrane Permeable-Phenotype (%): 13%
  Population Mitochondria Different-Phenotype (%): 8%
  Population Mitotic Cells (%): 28%
  Population Normal (%): 99%
  Population Pyknosed Nuclei (%): 6%
  Population Tubulin-Different-Phenotype (%): 4%
  Total Cell Count: 111
[3]
  Population Apoptotic (%): 65%
  Population Fragmented Nuclei (%): 42%
  Population Healthy Nuclei (%): 40%
  Population Hoechst High Intensity Objects (%): 4%
  Population Membrane Permeable-Phenotype (%): 67%
  Population Mitochondria Different-Phenotype (%): 73%
  Population Mitotic Cells (%): 34%
  Population Normal (%): 95%
  Population Pyknosed Nuclei (%): 17%
  Population Tubulin-Different-Phenotype (%): 80%
  Total Cell Count: 176
[4]
  Population Apoptotic (%): 68%
  Population Fragmented Nuclei (%): 12%
  Population Healthy Nuclei (%): 69%
  Population Membrane Permeable-Phenotype (%): 48%
  Population Mitochondria Different-Phenotype (%): 97%
  Population Mitotic Cells (%): 31%
  Population Pyknosed Nuclei (%): 18%
  Population Tubulin-Different-Phenotype (%): 97%
  Total Cell Count: 109
[5]
  Population Apoptotic (%): 78%
  Population Fragmented Nuclei (%): 21%
  Population Healthy Nuclei (%): 67%
  Population Hoechst High Intensity Objects (%): 2%
  Population Membrane Permeable-Phenotype (%): 2%
  Population Mitochondria Different-Phenotype (%): 4%
  Population Mitotic Cells (%): 21%
  Population Normal (%): 97%
  Population Pyknosed Nuclei (%): 10%
  Population Tubulin-Different-Phenotype (%): 1%
  Total Cell Count: 217
[6]
  Population Apoptotic (%): 87%
  Population Fragmented Nuclei (%): 15%
  Population Healthy Nuclei (%): 71%
  Population Hoechst High Intensity Objects (%): 0%
  Population Membrane Permeable-Phenotype (%): 6%
  Population Mitochondria Different-Phenotype (%): 5%
  Population Mitotic Cells (%): 12%
  Population Normal (%): 99%
  Population Pyknosed Nuclei (%): 13%
  Population Tubulin-Different-Phenotype (%): 3%
  Total Cell Count: 123
[7]
  Population Apoptotic (%): 74%
  Population Fragmented Nuclei (%): 35%
  Population Healthy Nuclei (%): 45%
  Population Hoechst High Intensity Objects (%): 3%
  Population Membrane Permeable-Phenotype (%): 40%
  Population Mitochondria Different-Phenotype (%): 72%
  Population Mitotic Cells (%): 25%
  Population Normal (%): 96%
  Population Pyknosed Nuclei (%): 18%
  Population Tubulin-Different-Phenotype (%): 66%
  Total Cell Count: 174
[8]
  Population Apoptotic (%): 64%
  Population Fragmented Nuclei (%): 12%
  Population Healthy Nuclei (%): 69%
  Population Hoechst High Intensity Objects (%): 9%
  Population Membrane Permeable-Phenotype (%): 43%
  Population Mitochondria Different-Phenotype (%): 86%
  Population Mitotic Cells (%): 35%
  Population Normal (%): 90%
  Population Pyknosed Nuclei (%): 17%
  Population Tubulin-Different-Phenotype (%): 76%
  Total Cell Count: 106
[9]
  Population Apoptotic (%): 91%
  Population Fragmented Nuclei (%): 22%
  Population Healthy Nuclei (%): 68%
  Population Hoechst High Intensity Objects (%): 2%
  Population Membrane Permeable-Phenotype (%): 5%
  Population Mitochondria Different-Phenotype (%): 2%
  Population Mitotic Cells (%): 8%
  Population Normal (%): 97%
  Population Pyknosed Nuclei (%): 9%
  Population Tubulin-Different-Phenotype (%): 2%
  Total Cell Count: 268
[10]
  Population Apoptotic (%): 85%
  Population Fragmented Nuclei (%): 10%
  Population Healthy Nuclei (%): 75%
  Population Membrane Permeable-Phenotype (%): 8%
  Population Mitochondria Different-Phenotype (%): 5%
  Population Mitotic Cells (%): 14%
  Population Pyknosed Nuclei (%): 14%
  Population Tubulin-Different-Phenotype (%): 3%
  Total Cell Count: 152
[11]
  Population Apoptotic (%): 80%
  Population Fragmented Nuclei (%): 36%
  Population Healthy Nuclei (%): 47%
  Population Hoechst High Intensity Objects (%): 4%
  Population Membrane Permeable-Phenotype (%): 20%
  Population Mitochondria Different-Phenotype (%): 26%
  Population Mitotic Cells (%): 20%
  Population Normal (%): 95%
  Population Pyknosed Nuclei (%): 15%
  Population Tubulin-Different-Phenotype (%): 14%
  Total Cell Count: 199
[12]
  Population Apoptotic (%): 70%
  Population Fragmented Nuclei (%): 21%
  Population Healthy Nuclei (%): 65%
  Population Hoechst High Intensity Objects (%): 6%
  Population Membrane Permeable-Phenotype (%): 16%
  Population Mitochondria Different-Phenotype (%): 36%
  Population Mitotic Cells (%): 29%
  Population Normal (%): 93%
  Population Pyknosed Nuclei (%): 13%
  Population Tubulin-Different-Phenotype (%): 10%
  Total Cell Count: 131

## CC(C)C[C@@H]1NC(=O)[C@@H](C(C)C)NC(=O)[C@@H]2CCCN2C(=O)[C@@H](CC(=O)O)NC(=O)[C@@H](Cc2c[nH]c3ccccc23)NC1=O [BQ-123] (cyclo(L[dW][dD]P[dV]))
[1]
  Population Apoptotic (%): 77%
  Population Fragmented Nuclei (%): 20%
  Population Healthy Nuclei (%): 69%
  Population Hoechst High Intensity Objects (%): 0%
  Population Membrane Permeable-Phenotype (%): 1%
  Population Mitochondria Different-Phenotype (%): 1%
  Population Mitotic Cells (%): 22%
  Population Normal (%): 99%
  Population Pyknosed Nuclei (%): 9%
  Population Tubulin-Different-Phenotype (%): 0%
  Total Cell Count: 228
[2]
  Population Apoptotic (%): 83%
  Population Fragmented Nuclei (%): 19%
  Population Healthy Nuclei (%): 75%
  Population Hoechst High Intensity Objects (%): 2%
  Population Membrane Permeable-Phenotype (%): 2%
  Population Mitochondria Different-Phenotype (%): 0%
  Population Mitotic Cells (%): 16%
  Population Normal (%): 97%
  Population Pyknosed Nuclei (%): 5%
  Population Tubulin-Different-Phenotype (%): 8%
  Total Cell Count: 118
[3]
  Population Apoptotic (%): 78%
  Population Fragmented Nuclei (%): 29%
  Population Healthy Nuclei (%): 65%
  Population Hoechst High Intensity Objects (%): 2%
  Population Membrane Permeable-Phenotype (%): 8%
  Population Mitochondria Different-Phenotype (%): 1%
  Population Mitotic Cells (%): 21%
  Population Normal (%): 97%
  Population Pyknosed Nuclei (%): 4%
  Population Tubulin-Different-Phenotype (%): 3%
  Total Cell Count: 294
[4]
  Population Apoptotic (%): 75%
  Population Fragmented Nuclei (%): 25%
  Population Healthy Nuclei (%): 70%
  Population Membrane Permeable-Phenotype (%): 7%
  Population Mitochondria Different-Phenotype (%): 4%
  Population Mitotic Cells (%): 25%
  Population Tubulin-Different-Phenotype (%): 2%
  Total Cell Count: 99
[5]
  Population Apoptotic (%): 69%
  Population Fragmented Nuclei (%): 16%
  Population Healthy Nuclei (%): 75%
  Population Hoechst High Intensity Objects (%): 0%
  Population Membrane Permeable-Phenotype (%): 2%
  Population Mitochondria Different-Phenotype (%): 1%
  Population Mitotic Cells (%): 30%
  Population Normal (%): 99%
  Population Pyknosed Nuclei (%): 8%
  Population Tubulin-Different-Phenotype (%): 1%
  Total Cell Count: 279
[6]
  Population Apoptotic (%): 85%
  Population Fragmented Nuclei (%): 11%
  Population Healthy Nuclei (%): 77%
  Population Membrane Permeable-Phenotype (%): 6%
  Population Mitochondria Different-Phenotype (%): 0%
  Population Mitotic Cells (%): 14%
  Population Pyknosed Nuclei (%): 10%
  Population Tubulin-Different-Phenotype (%): 3%
  Total Cell Count: 137
[7]
  Population Apoptotic (%): 92%
  Population Fragmented Nuclei (%): 24%
  Population Healthy Nuclei (%): 67%
  Population Hoechst High Intensity Objects (%): 2%
  Population Membrane Permeable-Phenotype (%): 8%
  Population Mitochondria Different-Phenotype (%): 2%
  Population Mitotic Cells (%): 8%
  Population Normal (%): 97%
  Population Pyknosed Nuclei (%): 7%
  Population Tubulin-Different-Phenotype (%): 4%
  Total Cell Count: 338
[8]
  Population Apoptotic (%): 100%
  Population Healthy Nuclei (%): 74%
  Population Hoechst High Intensity Objects (%): 0%
  Population Membrane Permeable-Phenotype (%): 6%
  Population Mitochondria Different-Phenotype (%): 8%
  Population Mitotic Cells (%): 0%
  Population Normal (%): 99%
  Population Pyknosed Nuclei (%): 1%
  Total Cell Count: 113
[9]
  Population Apoptotic (%): 77%
  Population Fragmented Nuclei (%): 14%
  Population Healthy Nuclei (%): 79%
  Population Hoechst High Intensity Objects (%): 1%
  Population Membrane Permeable-Phenotype (%): 3%
  Population Mitochondria Different-Phenotype (%): 1%
  Population Mitotic Cells (%): 22%
  Population Normal (%): 98%
  Population Pyknosed Nuclei (%): 5%
  Population Tubulin-Different-Phenotype (%): 3%
  Total Cell Count: 407
[10]
  Population Apoptotic (%): 100%
  Population Fragmented Nuclei (%): 18%
  Population Healthy Nuclei (%): 70%
  Population Mitochondria Different-Phenotype (%): 3%
  Population Mitotic Cells (%): 0%
  Population Pyknosed Nuclei (%): 10%
  Population Tubulin-Different-Phenotype (%): 2%
  Total Cell Count: 226
[11]
  Population Apoptotic (%): 94%
  Population Fragmented Nuclei (%): 19%
  Population Healthy Nuclei (%): 70%
  Population Hoechst High Intensity Objects (%): 1%
  Population Membrane Permeable-Phenotype (%): 5%
  Population Mitochondria Different-Phenotype (%): 2%
  Population Mitotic Cells (%): 5%
  Population Normal (%): 98%
  Population Pyknosed Nuclei (%): 9%
  Population Tubulin-Different-Phenotype (%): 3%
  Total Cell Count: 435
[12]
  Population Apoptotic (%): 81%
  Population Fragmented Nuclei (%): 20%
  Population Healthy Nuclei (%): 66%
  Population Mitochondria Different-Phenotype (%): 6%
  Population Mitotic Cells (%): 18%
  Population Pyknosed Nuclei (%): 12%
  Population Tubulin-Different-Phenotype (%): 2%
  Total Cell Count: 131
